Assay results of several laboratories.
Compare with care: the assays were run in different laboratories.
AMY2: Pancreatic alpha-amylase (AMY2, Sus scrofa, UniProt P00690)
CDK4 with cyclin D1: Cyclin-dependent kinase 4, with cyclin D1 (CDK4, Homo sapiens, UniProt P11802)
CHRM2: Muscarinic acetylcholine receptor M2 (CHRM2, Homo sapiens, UniProt P08172)
CDK4 with cyclin D3: Cyclin-dependent kinase 4, with cyclin D3 (CDK4, Homo sapiens, UniProt P11802)

Cc1cc(O)c(-c2ccc([C@@H](C)CN(C)C)cc2)c2c1[nH]c(=O)c1sccc12  IC50 (Cyclin-dependent kinase 19, with cyclin C (CDK19, Homo sapiens, UniProt Q9BWU1); enzyme activity, inhibitor): > 1000 nM
O=c1c(O)c(-c2ccc(O)cc2)oc2cc(O)cc(O)c12  IC50 (AMY2; enzyme activity, inhibitor): 10400 nM
Cc1c(N2CCOCC2)oc2c(-c3ccc(Nc4ncc5cc(C(=O)N(C)C)n(C6CCCC6)c5n4)cc3F)cccc2c1=O  IC50 (CDK4 with cyclin D1; enzyme activity, inhibitor, radiometric): 3300 nM
O=C(CCNC(=O)CNC(=O)CC(c1ccccc1)(c1ccccc1)c1ccccc1)NC[C@@H]1CCCN(Cc2ccc(F)nc2)C1  IC50 (CHRM2; ligand displacement, radioligand; cell membranes): > 30000 nM
CN1CCN(c2cc(=O)c3ccc(Nc4ncc5cc(C(=O)N(C)C)n(C6CCCC6)c5n4)cc3o2)CC1  IC50 (CDK4 with cyclin D1; enzyme activity, inhibitor, radiometric): 8 nM
CNS(=O)(=O)c1ccc(Nc2ncc(C(F)(F)F)c(N3CCC[C@](C)(O)C3)n2)c(C)c1  IC50 (CDK4 with cyclin D3; enzyme activity, inhibitor, radiometric): 827 nM
O=c1c(O)c(-c2ccc(O)cc2)oc2c(Br)c(O)c(Br)c(O)c12  IC50 (AMY2; enzyme activity, inhibitor): 3710 nM
CC(C)NC(=O)COc1cccc(-c2nc(Nc3ccc4[nH]ncc4c3)c3ccccc3n2)c1  IC50 (Organic anion transporter 3 (SLC22A8, Homo sapiens, UniProt Q8TCC7); transporter uptake, inhibitor, radiometric; HEK293): > 1000 nM
COc1ccc2c(c1)CN(C(=O)CCN1CCC(Cc3ccccc3)CC1)CC[S@@+]2[O-]  IC50 (Voltage-dependent L-type calcium channel subunit alpha-1C (CACNA1C, Homo sapiens, UniProt Q13936); ion current, inhibitor, patch clamp): > 100000 nM
O=c1cc(-c2ccc(O)c(O)c2)oc2c(Br)c(O)c(Br)c(O)c12  IC50 (AMY2; enzyme activity, inhibitor): 990 nM
O=C(CCNC(=O)CNC(=O)CC(c1ccccc1)(c1ccccc1)c1ccccc1)NC[C@@H]1CCCN(Cc2cccnc2F)C1  IC50 (CHRM2; ligand displacement, radioligand; cell membranes): > 30000 nM
CN(C)C(=O)c1cc2cnc(Nc3ccc4c(=O)cc(N5CCOCC5)oc4c3)nc2n1C1CCCC1  IC50 (CDK4 with cyclin D1; enzyme activity, inhibitor, radiometric): 4.2 nM
CN1CCC(CNc2ccc3ncc(-c4cccc(OC(F)(F)F)c4)n3n2)CC1  IC50 (CHRM2; cAMP, antagonist): 5140 nM
O=C(/C=C/c1ccc(O)c(O)c1)O[C@H](Cc1ccc(O)c(O)c1)C(=O)O  IC50 (Pancreatic triacylglycerol lipase (PNLIP, Sus scrofa, UniProt P00591); enzyme activity, inhibitor, absorbance; pH 8): 137000 nM
CN(C)C(=O)c1cc2cnc(Nc3ccc(-c4ccc5c(=O)cc(N6CCOCC6)oc5c4)c(F)c3)nc2n1C1CCCC1  IC50 (CDK4 with cyclin D1; enzyme activity, inhibitor, radiometric): 12.3 nM
CNS(=O)(=O)c1ccc(Nc2ncc(C(F)(F)F)c([C@H]3CC[C@](C)(O)CC3)n2)c(C)c1  IC50 (CDK4 with cyclin D3; enzyme activity, inhibitor, radiometric): 247 nM
CN(C)C(=O)c1cc2cnc(Nc3ccc(-c4cccc5c(=O)cc(N6CCOCC6)oc45)cc3)nc2n1C1CCCC1  IC50 (CDK4 with cyclin D1; enzyme activity, inhibitor, radiometric): 226 nM
CC(C)(C)NS(=O)(=O)c1cccc(C(=O)N2CC3(CCC4(CC4)CC3)c3cc(NS(C)(=O)=O)ccc32)c1  IC50 (Kinesin-like protein KIF18B (Homo sapiens, UniProt Q86Y91); ATPase activity, inhibitor): > 100000 nM
Cc1cc(S(=O)(=O)NCCO[C@H]2CC[C@H](CN3CCC(c4ccn5c(N6CCC(=O)NC6=O)cnc5c4)CC3)CC2)ccc1Nc1ncc2cc(Cl)c(=O)n(C3CCCC3)c2n1  IC50 (CDK4 with cyclin D3; enzyme activity, inhibitor, radiometric): 26 nM
